Data on 20 molecules can be found in ChEMBL document CHEMBL1148652, “Design of potent, orally available antagonists of the transient receptor potential vanilloid 1. Structure-activity relationships of 2-piperazin-1-yl-1H-benzimidazoles” (J Med Chem, 2006).

The nature of series [1]: Cmax in Sprague-Dawley rat at 5 mg/kg, po. The series is classed as ADME, organism-based. Also on record: dose 5 mg/kg, route oral. As to conditions: in vivo.
Series [2] in a line: Clearance in Sprague-Dawley rat at 1 mg/kg, iv. Type of series: ADME, organism-based. Also on record: dose 1 mg/kg, route intravenous. To be noted: in vivo.
In series [3] the target is T1, Transient receptor potential cation channel subfamily V member 1 (Rattus norvegicus, UniProt O35433). Put plainly: Antagonist activity against capsaicin-induced 45calcium ion uptake in CHO cells expressing rat TRPV1. The series is classed as functional, cell-based. An outline of the steps: (§1)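 CHO cells recombinantly expressing rat TRPV1; inhibition of 45Ca2+ uptake triggered by capsaicin or by acid, pH 5. Functional IC50 in nM, averaged over at least two independent experiments, each with three replicates per concentration.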
T1 sequence (O35433 whole entry): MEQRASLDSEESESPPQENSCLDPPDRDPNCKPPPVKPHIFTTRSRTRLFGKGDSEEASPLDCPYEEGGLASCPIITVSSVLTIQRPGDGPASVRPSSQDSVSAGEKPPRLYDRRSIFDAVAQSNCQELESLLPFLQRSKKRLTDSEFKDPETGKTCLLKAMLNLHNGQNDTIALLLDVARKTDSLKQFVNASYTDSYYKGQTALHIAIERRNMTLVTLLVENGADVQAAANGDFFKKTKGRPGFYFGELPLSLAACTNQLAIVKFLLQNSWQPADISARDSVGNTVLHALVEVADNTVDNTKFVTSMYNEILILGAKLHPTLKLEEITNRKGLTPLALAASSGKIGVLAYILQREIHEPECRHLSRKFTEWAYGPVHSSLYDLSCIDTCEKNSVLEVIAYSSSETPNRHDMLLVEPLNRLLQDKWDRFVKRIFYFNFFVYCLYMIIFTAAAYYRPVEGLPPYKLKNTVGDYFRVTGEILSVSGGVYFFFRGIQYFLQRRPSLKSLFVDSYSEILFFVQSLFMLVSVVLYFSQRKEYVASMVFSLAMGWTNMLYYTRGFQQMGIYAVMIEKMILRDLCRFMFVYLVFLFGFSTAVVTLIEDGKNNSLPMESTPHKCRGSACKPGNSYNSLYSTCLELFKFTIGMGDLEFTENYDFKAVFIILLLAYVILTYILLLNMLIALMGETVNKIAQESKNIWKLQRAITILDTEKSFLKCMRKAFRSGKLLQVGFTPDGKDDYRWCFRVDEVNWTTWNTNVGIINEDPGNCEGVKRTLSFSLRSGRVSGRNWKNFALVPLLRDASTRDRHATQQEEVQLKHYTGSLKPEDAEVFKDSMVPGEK

Series [4] in a line: Elimination half life in Sprague-Dawley rat at 1 mg/kg, iv. As to conditions: in vivo. Also on record: dose 1 mg/kg, route intravenous. The series is classed as ADME, organism-based.
A short description of series [5]: Tmax in Sprague-Dawley rat at 5 mg/kg, po. The series is classed as ADME, organism-based. Also on record: dose 5 mg/kg, route oral. As to conditions: in vivo.
Series [6] deals with Transient receptor potential cation channel subfamily V member 1 (Rattus norvegicus) (UniProt O35433). Briefly: Antinociceptive activity in Sprague-Dawley rat assessed as reversal of CFA-induced thermal hyperalgesia. Type of series: functional. The essentials:
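Thermal hyperalgesia induced in rats by complete Freund's adjuvant; reversal assessed after oral dosing at 30 mg/kg.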

Series [7] addresses T1, Transient receptor potential cation channel subfamily V member 1. Briefly: Antagonist activity against acid-induced 45calcium ion uptake in CHO cells expressing rat TRPV1 at pH5. Type of series: functional, cell-based. The essentials:
as §1

Series [8] in a line: Volume of distribution in Sprague-Dawley rat at 1 mg/kg, iv. On the set-up: dose 1 mg/kg, route intravenous. As to conditions: in vivo, read-out: Vdss. The series is classed as ADME, organism-based.
In series [9] the target is Transient receptor potential cation channel subfamily V member 1 (Rattus norvegicus) (UniProt O35433). Briefly: Antinociceptive activity in po dosed Sprague-Dawley rat assessed as ability to block capsaicin-induced paw flinching. The series is classed as functional, organism-based. The essentials: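 Rats dosed orally, then challenged with intraplantar capsaicin (0.5 µg/[…] per paw) to provoke flinching. Eight animals per group; ED50 taken from dose-response.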
Transient receptor potential cation channel subfamily V member 1 (Rattus norvegicus), sequence (O35433 whole entry): as above

Series [10] can be described thus: Oral bioavailability in Sprague-Dawley rat. The series is classed as ADME, organism-based. To be noted: in vivo.

Active and inactive are the calls of the source. The rule behind the calls is not given here.

Usually Cmax stands for the peak of the concentration-time curve. What is called clearance is the rate of elimination divided by the concentration. A low value points to inefficient removal. The IC50 is the concentration at which inhibition is half-maximal. As usually defined, the half-life is how long it takes for the measured level to halve. A low value points to rapid decline. As usually defined, the Tmax is the time from dosing to the highest level. The ED50 is the midpoint of the dose-response relation. As usually defined, the bioavailability is dose-corrected exposure relative to a reference, in per cent. A low value points to poor availability. `C[C@@H]1CN(c2ncc(C(O)CO)cc2Cl)CCN1c1nc2c(-c3cc(F)c(F)c(F)c3)cc(C(F)(F)F)cc2[nH]1` (mixture of isomers) showed a Cmax in series [1] of 617 ng/mL. Moreover, the clearance in series [2] is 4.5 mL/min/kg. Besides, the IC50 in series [3] and in series [7] was 0.9 nM each time. In series [4], this molecule had a half-life of 5.6 h. Moreover, the Tmax in series [5] worked out at 4 h. The outcome in [6] was Active. Besides, the Vd in [8] is 1.89 L/kg. For the same molecule, the ED50 in series [9] turned out to be 8.8 mg/kg. This molecule registered a bioavailability in series [10] of 17%.

Consider `FC(F)(F)c1ccc2nc(N3CCN(c4ccccc4C(F)(F)F)CC3)[nH]c2c1`, for which the IC50 in series [3] turned out to be 2060 nM; in [7] it was 406 nM.

As to `FC(F)(F)c1ccc2[nH]c(N3CCN(c4cccc(C(F)(F)F)n4)CC3)nc2c1`, the IC50 in [3] and in series [7] was > 40000 nM in each case.

Take `FC(F)(F)c1cc(Br)c2nc(N3CCN(c4ncccc4C(F)(F)F)CC3)[nH]c2c1`: the IC50 in series [3] is 131 nM; in series [7], 74 nM.

For the molecule `FC(F)(F)Oc1cccc(-c2cc(C(F)(F)F)cc3[nH]c(N4CCN(c5ncccc5C(F)(F)F)CC4)nc23)c1`, the IC50 in series [3] was 26 nM; in series [7], 21 nM.

Turning to `FC(F)(F)c1ccc2[nH]c(N3CCN(c4ncccc4I)CC3)nc2c1`, the half-maximal inhibitory concentration (IC50) in [3] was 221 nM; in series [7], 310 nM.

Consider `C[C@@H]1CN(c2ncc(Br)cc2Cl)CCN1c1nc2c(-c3cc(F)c(F)c(F)c3)cc(C(F)(F)F)cc2[nH]1`, for which the values for the IC50 in series [3] and in series [7] were 3.4 nM and 3.3 nM, respectively.

On to `FC(F)(F)c1cc(C(F)(F)F)c2[nH]c(N3CCN(c4ncccc4C(F)(F)F)CC3)nc2c1`, for which the IC50 came out at 325 nM in [3] and 120 nM in series [7].

With `Cc1cccnc1N1CCN(c2nc3ccc(C(F)(F)F)cc3[nH]2)CC1`, the IC50 in series [3] was determined as 402 nM; in series [7], 1140 nM.

As to `COC(=O)c1cnc(N2CCN(c3nc4c(-c5cc(F)c(F)c(F)c5)cc(C(F)(F)F)cc4[nH]3)[C@H](C)C2)c(Cl)c1`, the IC50 in [3] and in series [7] was 0.3 nM in each case.

On to `FC(F)(F)c1cccnc1N1CCN(c2nc3ccc(Cl)cc3[nH]2)CC1`, for which the IC50 in series [3] was 1130 nM; in [7], 17300 nM.

Consider `C[C@@H]1CN(c2ncc(NC(=O)CO)cc2Cl)CCN1c1nc2c(-c3ccc(F)cc3)cc(C(F)(F)F)cc2[nH]1`, for which the values for the IC50 in [3] and in series [7] were 30 nM and 9.2 nM, respectively.

As to `FC(F)(F)c1ccc(-c2cc(C(F)(F)F)cc3[nH]c(N4CCN(c5ncccc5C(F)(F)F)CC4)nc23)cc1`, the values for the IC50 in series [3] and in [7] were 51 nM and 37 nM, respectively.

Take `C[C@@H]1CN(c2ncc(N)cc2Cl)CCN1c1nc2c(-c3ccc(F)cc3)cc(C(F)(F)F)cc2[nH]1`: the IC50 in series [3] was 98 nM; in [7] it was 33 nM.

For `C[C@@H]1CN(c2ncc(CO)cc2C(F)(F)F)CCN1c1nc2c(-c3cc(F)c(F)c(F)c3)cc(C(F)(F)F)cc2[nH]1`, the IC50 is 1.4 nM in [3] and 0.7 nM in series [7].

Take `FC(F)(F)c1cc(N2CCOCC2)c2[nH]c(N3CCN(c4ncccc4C(F)(F)F)CC3)nc2c1`: the results for the IC50 in series [3] and in series [7] were 50 nM and 95 nM, respectively.

Consider `N#Cc1ccc2[nH]c(N3CCN(c4ncccc4C(F)(F)F)CC3)nc2c1`, for which the IC50 in [3] was 3300 nM; in series [7], > 4000 nM.

With `C[C@@H]1CN(c2nc3c(-c4cc(F)c(F)c(F)c4)cc(C(F)(F)F)cc3[nH]2)CCN1c1ncccc1Br`, the IC50 stood at 4.3 nM in [3] and 1.8 nM in [7].

For the molecule `C[C@H](O)c1cnc(N2CCN(c3nc4c(-c5cc(F)c(F)c(F)c5)cc(C(F)(F)F)cc4[nH]3)[C@H](C)C2)c(Cl)c1`, the IC50 in series [3] came out at 2.6 nM; in series [7], 3 nM.

In the case of `FC(F)(F)c1ccc2[nH]c(N3CCN(c4ccncc4C(F)(F)F)CC3)nc2c1`, the IC50 in [3] is 2380 nM; in [7], 2850 nM.
